Test results as given in ChEMBL document CHEMBL4428083, “Mitochondrial-Targeting MET Kinase Inhibitor Kills Erlotinib-Resistant Lung Cancer Cells” (ACS Med Chem Lett, 2016).
Active and inactive are the calls of the source. No cut-off for these calls is given here.

How the values were obtained:
HCC827 [1] = assay: Induction of apoptosis in erlotinib-resistant human HCC827B cells assessed as increase in cleaved PARP level at 4 uM measured up to 60 hrs by immunoblot analysis; type: functional, cell-based
Procedure, shortened: (§1)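 HCC827B cells treated with 4 μM compound; whole-cell lysates collected at 12, 24, 36, 48 and 60 h and immunoblotted for cleaved PARP and cleaved caspases 3 and 7. Control was untreated cells at 0 h; GAPDH was the loading control.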

[2] = biological target: Hepatocyte growth factor receptor (Homo sapiens) (UniProt P08581); assay: Inhibition of MET phosphorylation at Y1234/1235 in mitochondria isolated from compound treated erlotinib-resistant human HCC827B cells at 4 uM after 24 hrs by immunoblot analysis
Procedure, shortened: (§2)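 HCC827B cells exposed to 4 μM compound for 24 h; whole-cell lysates and mitochondria then isolated from treated cells and immunoblotted for p-MET Y1234/1235. Each lane held 10 μg protein; loading controls were actin (whole cells) and SDHA (mitochondria).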

[3] = Drug uptake in mitochondria of erlotinib-resistant human HCC827B cells assessed as R1 gated population at 4 uM after 1 hr by FACS analysis (reference value: >98%); type: ADME
HCC827 [4] = assay: Cytotoxicity against erlotinib-sensitive human HCC827A cells assessed as reduction in cell viability after 72 hrs by MTT assay; type: functional, cell-based; details: HCC827, 72 h
Procedure, shortened: (§3)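 Colorimetric tetrazolium assay after 72 h exposure; IC50 derived from viability. Comparisons between compounds by unpaired Student's t test.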

[5] = Effect on total MET expression level in mitochondria isolated from erlotinib-resistant human HCC827B cells at 4 uM after 1 to 1.5 hrs by immunoblot analysis; type: ADME
[6] = Drug uptake in mitochondria of erlotinib-resistant human HCC827B cells assessed as R1 gated population at 4 uM after 1 hr by MTR staining based FACS analysis (reference value: >98%); type: ADME
[7] = biological target: Hepatocyte growth factor receptor (Homo sapiens) (UniProt P08581); assay: Inhibition of MET phosphorylation at Y1234/1235 in erlotinib-resistant human HCC827B cells at 4 uM after 24 hrs by immunoblot analysis; procedure, shortened: as §2
TAMH = assay: Cytotoxicity against TAMH assessed as reduction in cell viability after 24 hrs by cell titer glo based luminescence assay; details: Mus musculus
Procedure, shortened: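 TAMH (TGFα-transformed murine hepatocytes; stable, nontumorigenic, metabolically competent line) exposed to compound for 24 h; IC50 from viability.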

HCC827 [8] = assay: Cytotoxicity against erlotinib-resistant human HCC827B cells expressing MET assessed as reduction in cell viability after 72 hrs by MTT assay; type: functional, cell-based; details: HCC827, 72 h; procedure, shortened: as §3
[9] = biological target: Hepatocyte growth factor receptor (Homo sapiens) (UniProt P08581); assay: Inhibition of MET phosphorylation at Y1234/1235 in erlotinib-resistant human HCC827B cells at 4 uM after 1 to 1.5 hrs by immunoblot analysis
Procedure, shortened: (§4)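 Whole HCC827B cells, or mitochondria first purified from them, were treated separately with 4 μM compound for 1 and 1.5 h, then immunoblotted for p-MET Y1234/1235. Each lane held 10 μg protein; loading controls were SDHA for mitochondria and actin for whole cells.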

HCC827 [10] = assay: Effect on total MET expression level in erlotinib-resistant human HCC827B cells at 4 uM after 1 to 1.5 hrs by immunoblot analysis; type: ADME, cell-based; details: hcc827, 4 µM
[11] = biological target: Hepatocyte growth factor receptor (Homo sapiens) (UniProt P08581); assay: Inhibition of MET phosphorylation at Y1234/1235 in mitochondria isolated from erlotinib-resistant human HCC827B cells at 4 uM after 1 to 1.5 hrs by immunoblot analysis; procedure, shortened: as §4
HCC827 [12] = assay: Induction of apoptosis in erlotinib-resistant human HCC827B cells assessed as increase in cleaved caspase 7 level at 4 uM measured up to 60 hrs by immunoblot analysis; type: functional, cell-based; procedure, shortened: as §1
[13] = Drug uptake in mitochondria of human HeLa cells at 4 uM after 3 hrs by MTR dye/Hoechst 33342 staining based confocal microscopy; type: ADME
Procedure, shortened: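 HeLa cells were exposed to 4 μM compound for 3 h, then stained with MitoTracker Red and Hoechst 33342 and imaged by confocal microscopy. Intrinsic compound green fluorescence (Ex 460, Em 520 nm) was compared for overlap with MTR.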

HCC827 [14] = assay: Induction of apoptosis in erlotinib-resistant human HCC827B cells assessed as increase in cleaved caspase 3 level at 4 uM measured up to 60 hrs by immunoblot analysis; type: functional, cell-based; procedure, shortened: as §1
HCC827 [15] = assay: Cytotoxicity against erlotinib-resistant human HCC827B cells assessed as cell viability at 1 uM after 72 hrs by MTT assay; type: functional; details: HCC827, 72 h, read-out: Activity
Procedure, shortened: (§5)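 Colorimetric tetrazolium viability assay with erlotinib at 1 μM; % viability reported, n = 3.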

HCC827 [16] = assay: Cytotoxicity against erlotinib-sensitive human HCC827A cells assessed as cell viability at 1 uM after 72 hrs by MTT assay; type: functional; details: HCC827, 72 h, read-out: Activity; procedure, shortened: as §5

Chain of Hepatocyte growth factor receptor (Homo sapiens) (P08581 whole entry): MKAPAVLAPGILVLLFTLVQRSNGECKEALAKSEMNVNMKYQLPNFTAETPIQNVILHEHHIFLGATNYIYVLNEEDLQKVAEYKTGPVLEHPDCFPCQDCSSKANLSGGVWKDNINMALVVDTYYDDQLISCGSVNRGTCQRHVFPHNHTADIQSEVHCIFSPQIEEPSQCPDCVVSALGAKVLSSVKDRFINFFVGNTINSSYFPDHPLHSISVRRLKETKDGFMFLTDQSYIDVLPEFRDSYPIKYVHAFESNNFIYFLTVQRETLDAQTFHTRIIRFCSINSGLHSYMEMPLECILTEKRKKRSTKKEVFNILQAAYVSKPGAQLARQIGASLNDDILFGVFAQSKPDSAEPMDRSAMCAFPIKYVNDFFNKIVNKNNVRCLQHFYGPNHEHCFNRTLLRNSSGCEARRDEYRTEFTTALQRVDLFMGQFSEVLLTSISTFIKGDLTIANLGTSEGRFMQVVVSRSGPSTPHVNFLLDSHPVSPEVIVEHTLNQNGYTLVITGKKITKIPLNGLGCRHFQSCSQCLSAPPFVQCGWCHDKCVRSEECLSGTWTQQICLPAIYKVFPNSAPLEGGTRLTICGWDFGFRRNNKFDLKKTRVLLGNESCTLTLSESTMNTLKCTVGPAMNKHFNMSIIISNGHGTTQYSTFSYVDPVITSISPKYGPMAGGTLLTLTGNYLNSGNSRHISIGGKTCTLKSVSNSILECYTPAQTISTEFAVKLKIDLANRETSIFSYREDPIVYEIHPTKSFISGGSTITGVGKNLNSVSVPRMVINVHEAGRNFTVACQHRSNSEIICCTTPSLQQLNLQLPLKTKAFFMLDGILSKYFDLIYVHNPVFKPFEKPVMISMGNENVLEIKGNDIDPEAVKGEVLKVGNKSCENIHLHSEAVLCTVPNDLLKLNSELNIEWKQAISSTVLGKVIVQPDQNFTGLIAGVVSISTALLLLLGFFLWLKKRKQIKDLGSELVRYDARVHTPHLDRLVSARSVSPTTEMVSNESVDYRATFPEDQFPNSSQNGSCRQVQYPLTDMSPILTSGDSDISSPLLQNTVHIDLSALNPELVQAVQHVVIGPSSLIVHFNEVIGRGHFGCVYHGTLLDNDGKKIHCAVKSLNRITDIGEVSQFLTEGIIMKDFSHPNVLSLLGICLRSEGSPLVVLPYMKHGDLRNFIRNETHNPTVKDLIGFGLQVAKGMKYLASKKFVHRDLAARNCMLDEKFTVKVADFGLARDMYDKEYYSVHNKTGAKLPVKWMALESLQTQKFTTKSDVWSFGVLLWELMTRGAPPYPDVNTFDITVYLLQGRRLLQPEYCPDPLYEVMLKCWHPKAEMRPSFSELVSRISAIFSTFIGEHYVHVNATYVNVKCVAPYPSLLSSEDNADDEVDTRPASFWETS

Row | inhibition [2] | Drug uptake [3] [%] | Drug uptake [6] [%] | inhibition [7] | inhibition [9] | inhibition [11] | Drug uptake [13] | SMILES | Activity (HCC827 [1]) | IC50 (HCC827 [4]) [µM] | Activity [5] | IC50 (TAMH) [µM] | IC50 (HCC827 [8]) [µM] | Activity (HCC827 [10]) | Activity (HCC827 [12]) | Activity (HCC827 [14]) | viability at 1 µM (HCC827 [15]) [%] | viability at 1 µM (HCC827 [16]) [%]
1 | Active | 98 | 95 | Active | Active | inactive | Active | Cc1[nH]c(/C=C2\C(=O)Nc3ccc(S(=O)(=O)Cc4c(Cl)cccc4Cl)cc32)c(C)c1C(=O)NCC[P+](c1ccccc1)(c1ccccc1)c1ccccc1.[Br-] | Active | 16.7 | Non-Toxic | 15.1 | 5.3 | Non-Toxic | Active | Active |  | 
2 | Active |  | 35 |  | Active | inactive | Not Active | Cc1[nH]c(/C=C2\C(=O)Nc3ccc(S(=O)(=O)Cc4c(Cl)cccc4Cl)cc32)c(C)c1C(=O)N1CCC[C@@H]1CN1CCCC1 [PHA-665752] | Active | 15.7 | Non-Toxic | 8.9 | 8.9 | Non-Toxic | Active | Active |  | 
3 |  |  |  |  |  |  |  | C#Cc1cccc(Nc2ncnc3cc(OCCOC)c(OCCOC)cc23)c1 [ERLOTINIB] |  |  |  |  |  |  |  |  | 72.4 | 22.4
